Data from article PMC8154590 (The Journal of antibiotics, 2021).
Counter-ions that a name gives are not always drawn.

test system: M. smegmatis 70S ribosome (spectinomycin site: helix-34 of 16S rRNA and RpsE protein); experiment: cell-free translation, luciferase read-out; type: biochemical, Mycolicibacterium smegmatis; conditions: purified 70S ribosomes, firefly luciferase mRNA
Procedure, shortened: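 Purified M. smegmatis 70S ribosomes were used in translation reactions programmed with firefly luciferase mRNA that was transcribed in vitro with T7 RNA polymerase. Inhibition was read as loss of luciferase activity. IC50 was taken as the drug concentration that inhibits luciferase activity by 50%.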

SMILES	Ribosome translation inhibition IC50 [µg/mL]
CN[C@H]1C[C@@H](NC)[C@H](O)[C@H]2O[C@@H]3O[C@H](C)C[C@@H](NC(=O)Cc4ccccn4)[C@]3(O)O[C@@H]21 [compound 10, 2-Deoxy-3’-deoxy-3’-dihydro-3’(R)-[(pyridin-2-yl)acetylamino]spectinomycin dihydrochloride]	10.2
CN[C@H]1[C@@H](O)[C@@H](NC)C[C@H]2O[C@@H]3O[C@H](C)C[C@@](O)(CNCc4ccc(F)cc4)[C@]3(O)O[C@H]12 [compound 7, 6-Deoxy-3’-dihydro-3’(R)-[(4-fluorobenzyl)aminomethyl]spectinomycin trihydrochloride]	23.3
CN[C@H]1C[C@@H](NC)[C@H](O)[C@H]2O[C@@H]3O[C@H](C)CC(=O)[C@]3(O)O[C@@H]21 [compound 9, 2-Deoxyspectinomycin dihydrochloride]	> 60
CN[C@@H]1[C@H](O)[C@H](NC)[C@H]2O[C@@]3(O)C(=O)C[C@@H](C)O[C@H]3O[C@@H]2[C@@H]1Cl [compound 8, 6-Epi-chloro-6-deoxyspectinomycin dihydrochloride]	54.7
CN[C@@H]1[C@H](O)[C@H](NC)[C@H]2O[C@@]3(O)C(=O)C[C@@H](C)O[C@H]3O[C@@H]2[C@H]1O [compound 1, Spectinomycin]	0.36
